Nine compounds from ChEMBL document CHEMBL6127098, “Discovery of Oral Degraders of the ROS1 Fusion Protein with Potent Activity against Secondary Resistance Mutations” (J Med Chem, 2024) can be followed below.

In experiment [1] the test system is BaF3. Description: Antiproliferative activity against mouse BaF3 cells harboring ROS1 G2032R mutant incubated for 72 hrs by Alamar blue reagent based plate reader assay. The conditions noted are these: BaF3, 72 h. On the technique in general: The colour change of resazurin is a common sign of viable cells or microbes.
Experiment [2] is described as follows: PROTAC activity at CRBN/ROS1 in mouse BaF3 cells assessed as ROS1 degradation by immunoblotting assay. Type of experiment: cell-based. The method, boiled down:
(§1)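 IL-3-independent Ba/F3 cells expressing CD74-ROS1 variants were treated with compound. ROS1 and phospho-ROS1 were quantified by capillary immunoassay (WES) in duplicate experiments. DC50 is the concentration that lowers ROS1 or p-ROS1 by 50%; Dmax is the maximal degradation.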
Background: Immunoblotting shows a protein as a band on a membrane.

Experiment [3] deals with BaF3. Description: Antiproliferative activity against mouse BaF3 cells expressing CD74-ROS1 incubated for 72 hrs by Alamar blue reagent based plate reader assay. Type of experiment: functional, cell-based. The following applies: BaF3, 72 h. In short, it runs like this:
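Ba/F3 cells stably expressing CD74- or SLC34A2-ROS1 fusions (wild type or mutant), made by retroviral transduction, selected with puromycin, and grown without IL-3 for ≥2 weeks. Alamar Blue added for 4 h. IC50 from sigmoidal nonlinear regression; mean ± SD of triplicate experiments.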

The test system of experiment [4] is BaF3. Description: PROTAC activity at CRBN/ROS1 in mouse BaF3 cells assessed as maximum ROS1 degradation by immunoblotting assay relative to control. Type of experiment: cell-based. The method, boiled down:
as §1

The nature of experiment [5]: Inhibition of ROS1-S1986F-G2032R-L2086F mutant/CD74 (unknown origin) expressed in mouse BaF3 cells. Type of experiment: cell-based, Homo sapiens.
Experiment [6] in a line: Inhibition of ROS1-V2098I mutant/SLC34A2 (unknown origin) expressed in mouse BaF3 cells. Type of experiment: cell-based, Homo sapiens.
Experiment [7] relates to BaF3. The experiment is described as follows: Induction of ROS1 G2032R/F2075V degradation in mouse BaF3 cells assessed as reduction in ROS1 level by Western blotting analysis. Type of experiment: cell-based. In short, it runs like this:
as §1

The nature of experiment [8]: Induction of LTK (unknown origin) degradation by Western blotting analysis. More on the design: species or system Homo sapiens.
Experiment [9] relates to BaF3. The experiment is described as follows: Induction of ROS1 G2032R degradation in mouse BaF3 cells assessed as reduction in p-ROS1 level by Western blotting analysis. Type of experiment: cell-based. In short, it runs like this: as §1
A short description of experiment [10]: Induction of ERBB4 (unknown origin) degradation by Western blotting analysis. More on the design: species or system Homo sapiens.
Experiment [11] is described as follows: Induction of FLT3 (unknown origin) degradation by Western blotting analysis. More on the design: species or system Homo sapiens.
The next experiment concerns the target CD74-ROS1 (Homo sapiens, UniProt P08922). Description: Inhibition of ROS1/CD74 (unknown origin) expressed in mouse BaF3 cells. Type of experiment: cell-based.
In experiment [12] the test system is BaF3. Description: Induction of ROS1 L2026M degradation in mouse BaF3 cells assessed as reduction in p-ROS1 level by Western blotting analysis. Type of experiment: cell-based. The method, boiled down:
as §1

The test system of experiment [13] is BaF3. Description: Induction of ROS1 L2026M degradation in mouse BaF3 cells assessed as reduction in ROS1 level by Western blotting analysis. Type of experiment: cell-based. The method, boiled down: as §1
Experiment [14] concerns BaF3. The experiment is described as follows: Induction of ROS1 G2032R degradation in mouse BaF3 cells assessed as reduction in ROS1 level by Western blotting analysis. Type of experiment: cell-based. The method, boiled down: as §1
For experiment [15], the system named is BaF3. The experiment is described as follows: Induction of ROS1 degradation in mouse BaF3 cells assessed as reduction in p-ROS1 level by Western blotting analysis. Type of experiment: cell-based. In short, it runs like this: as §1
The test system of experiment [16] is NCI-H2228. The experiment is described as follows: Induction of ALK degradation in human NCI-H2228 cells at 100 nM incubated for 24 hrs by proteomics analysis. Type of experiment: cell-based. In short, it runs like this:
(§2)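 Lysates in RIPA with protease/phosphatase inhibitors, protein measured by BCA, trypsin-digested and TMT-labelled. Relative abundance taken as the ratio of TMT reporter ions in degrader-treated versus inhibitor-treated cells.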

In experiment [17] the test system is BaF3. The experiment is described as follows: Induction of ROS1 G2032R/F2075V degradation in mouse BaF3 cells assessed as reduction in p-ROS1 level by Western blotting analysis. Type of experiment: cell-based. In short, it runs like this: as §1
A short description of experiment [18]: Induction of CLK1 (unknown origin) degradation by Western blotting analysis. More on the design: species or system Homo sapiens.
For experiment [19], the system named is BaF3. The experiment is described as follows: Induction of ROS1 D2033N degradation in mouse BaF3 cells assessed as reduction in p-ROS1 level by Western blotting analysis. Type of experiment: cell-based. In short, it runs like this: as §1
Experiment [20] has as its system BaF3. The experiment is described as follows: Induction of ROS1 degradation in mouse BaF3 cells assessed as reduction in ROS1 level by Western blotting analysis. Type of experiment: cell-based. In short, it runs like this: as §1
The target in experiment [21] is Proto-oncogene tyrosine-protein kinase ROS (Homo sapiens, UniProt P08922). The experiment is described as follows: Induction of ROS1 (unknown origin) degradation by Western blotting analysis. In short, it runs like this:
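Ba/F3 cells stably expressing CD74-ROS1 (retroviral transduction, puromycin-selected, IL-3 withdrawn at least 2 weeks before use) were grown in RPMI with 10% FBS and treated with compound diluted from DMSO stock in RPMI. Total ROS1 and p-ROS1 were quantified by WES capillary immunoblot in duplicate experiments. DC50 is the concentration that reduces protein by 50%, and Dmax is the maximal degradation.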

Experiment [22] relates to BaF3. The experiment is described as follows: Induction of ROS1 D2033N degradation in mouse BaF3 cells assessed as reduction in ROS1 level by Western blotting analysis. Type of experiment: cell-based. In short, it runs like this: as §1
The subject of experiment [23] is NCI-H2228. Description: Induction of FER degradation in human NCI-H2228 cells at 100 nM incubated for 24 hrs by proteomics analysis. Type of experiment: cell-based. In short, it runs like this: as §2
Experiment [24] concerns NCI-H2228. Description: Induction of FAK degradation in human NCI-H2228 cells at 100 nM incubated for 24 hrs by proteomics analysis. Type of experiment: cell-based. The method, boiled down:
as §2

Experiment [25] in a line: Inhibition of ROS1-G2032R-F2075C mutant/SLC34A2 (unknown origin) expressed in mouse BaF3 cells. Type of experiment: cell-based, Homo sapiens.

Calls of active or inactive are those of the source. The calls are words filed in the database; no cut-off is given here.

As a reminder, the IC50 is the point on the concentration scale where inhibition reaches its midpoint. Lower therefore signals greater potency in that assay. Broadly, the DC50 is the midpoint of the concentration-degradation curve. Broadly, the Emax is the size of the effect at its maximum, as opposed to the concentration needed.

Chain of Proto-oncogene tyrosine-protein kinase ROS (P08922 whole entry): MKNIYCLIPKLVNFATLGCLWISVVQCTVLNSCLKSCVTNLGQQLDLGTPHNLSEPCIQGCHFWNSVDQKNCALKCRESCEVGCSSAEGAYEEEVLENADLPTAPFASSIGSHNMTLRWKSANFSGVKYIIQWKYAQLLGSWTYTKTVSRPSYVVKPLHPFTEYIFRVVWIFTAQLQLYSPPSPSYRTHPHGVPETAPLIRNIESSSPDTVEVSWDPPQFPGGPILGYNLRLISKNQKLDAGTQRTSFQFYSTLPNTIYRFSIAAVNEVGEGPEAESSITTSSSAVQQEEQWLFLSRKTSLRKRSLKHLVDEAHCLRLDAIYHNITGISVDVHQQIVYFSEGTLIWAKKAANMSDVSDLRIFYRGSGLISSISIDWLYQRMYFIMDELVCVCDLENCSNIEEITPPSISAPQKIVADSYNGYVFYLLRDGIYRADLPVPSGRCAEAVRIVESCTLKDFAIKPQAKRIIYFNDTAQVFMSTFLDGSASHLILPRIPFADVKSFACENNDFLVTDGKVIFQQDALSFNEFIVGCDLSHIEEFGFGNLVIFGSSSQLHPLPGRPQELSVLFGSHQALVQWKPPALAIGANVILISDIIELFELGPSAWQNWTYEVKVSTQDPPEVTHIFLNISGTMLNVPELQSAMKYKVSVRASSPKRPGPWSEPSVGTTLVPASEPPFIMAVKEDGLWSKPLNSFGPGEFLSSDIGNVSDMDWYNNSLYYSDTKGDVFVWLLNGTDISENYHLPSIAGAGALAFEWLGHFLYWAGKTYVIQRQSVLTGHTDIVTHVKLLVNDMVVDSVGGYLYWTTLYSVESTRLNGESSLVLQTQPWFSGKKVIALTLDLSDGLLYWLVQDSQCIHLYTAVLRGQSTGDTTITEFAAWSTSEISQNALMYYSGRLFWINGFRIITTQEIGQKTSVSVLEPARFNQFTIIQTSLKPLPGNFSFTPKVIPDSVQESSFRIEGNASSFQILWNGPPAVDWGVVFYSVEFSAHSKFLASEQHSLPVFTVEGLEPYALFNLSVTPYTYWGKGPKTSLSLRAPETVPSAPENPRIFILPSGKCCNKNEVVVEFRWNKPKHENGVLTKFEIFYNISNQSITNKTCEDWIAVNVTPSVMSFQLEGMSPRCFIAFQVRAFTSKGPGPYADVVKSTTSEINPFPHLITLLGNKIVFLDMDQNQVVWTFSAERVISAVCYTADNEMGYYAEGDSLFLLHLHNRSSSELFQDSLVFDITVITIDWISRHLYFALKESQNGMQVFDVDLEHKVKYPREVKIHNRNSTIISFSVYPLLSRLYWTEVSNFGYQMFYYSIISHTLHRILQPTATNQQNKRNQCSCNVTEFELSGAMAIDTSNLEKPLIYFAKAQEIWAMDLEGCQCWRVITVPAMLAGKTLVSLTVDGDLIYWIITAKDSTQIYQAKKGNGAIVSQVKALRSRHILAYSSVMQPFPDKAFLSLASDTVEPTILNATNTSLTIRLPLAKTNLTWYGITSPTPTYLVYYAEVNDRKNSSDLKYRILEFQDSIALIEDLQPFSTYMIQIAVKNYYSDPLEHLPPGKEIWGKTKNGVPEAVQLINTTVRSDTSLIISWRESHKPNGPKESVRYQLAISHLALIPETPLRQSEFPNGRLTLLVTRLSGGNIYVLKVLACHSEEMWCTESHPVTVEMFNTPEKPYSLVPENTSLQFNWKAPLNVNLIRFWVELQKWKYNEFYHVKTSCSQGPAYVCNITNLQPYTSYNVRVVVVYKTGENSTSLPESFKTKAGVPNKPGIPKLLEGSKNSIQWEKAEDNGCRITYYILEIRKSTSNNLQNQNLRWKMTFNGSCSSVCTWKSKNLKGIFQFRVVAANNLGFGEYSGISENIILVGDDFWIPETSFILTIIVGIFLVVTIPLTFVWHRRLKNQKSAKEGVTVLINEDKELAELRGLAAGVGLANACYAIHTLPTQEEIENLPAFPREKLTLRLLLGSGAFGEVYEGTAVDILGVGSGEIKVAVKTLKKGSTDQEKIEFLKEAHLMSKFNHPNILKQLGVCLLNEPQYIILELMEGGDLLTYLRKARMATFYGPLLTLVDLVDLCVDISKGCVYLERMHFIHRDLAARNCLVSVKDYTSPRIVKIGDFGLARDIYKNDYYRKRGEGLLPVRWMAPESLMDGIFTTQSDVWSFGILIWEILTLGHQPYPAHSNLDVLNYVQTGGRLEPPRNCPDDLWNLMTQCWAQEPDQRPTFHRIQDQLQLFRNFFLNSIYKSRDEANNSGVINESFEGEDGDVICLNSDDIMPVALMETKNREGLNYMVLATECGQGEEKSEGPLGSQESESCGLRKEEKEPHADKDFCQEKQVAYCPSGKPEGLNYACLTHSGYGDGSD
Chain of CD74-ROS1 (P04233 whole entry): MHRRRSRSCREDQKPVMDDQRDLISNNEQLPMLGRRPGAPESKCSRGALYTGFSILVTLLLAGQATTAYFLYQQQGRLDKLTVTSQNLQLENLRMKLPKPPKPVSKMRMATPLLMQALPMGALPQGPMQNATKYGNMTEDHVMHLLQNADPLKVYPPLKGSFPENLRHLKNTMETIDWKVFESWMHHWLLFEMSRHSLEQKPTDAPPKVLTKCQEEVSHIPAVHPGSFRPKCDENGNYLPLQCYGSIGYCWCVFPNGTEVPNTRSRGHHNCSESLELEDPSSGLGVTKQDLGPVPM
Chain of CD74-ROS1 (P08922 whole entry): as the sequence (P08922 whole entry) above

With `COc1cc(N2CCC(N3CCN(CC4CCN(c5cccc6c5C(=O)N(C5CCC(=O)NC5=O)C6=O)CC4)CC3)CC2)ccc1Nc1ncc(Cl)c(Nc2ccccc2P(C)(C)=O)n1` (stereo unspecified), the values for the concentration for half-maximal inhibition (IC50) in the experiment on BaF3 [1] and in the experiment on BaF3 [3] were 87 nM and 11.2 nM, respectively. For the same compound, the 50% degradation concentration (DC50) in experiment [2] turned out to be 6 nM. Also, the Emax with BaF3 [4] was 99%.

`COc1cc(N2CCC(N3CCN(C)CC3)CC2)ccc1Nc1ncc(Cl)c(Nc2ccccc2P(C)(C)=O)n1` [BRIGATINIB]: the concentration for half-maximal inhibition (IC50) in experiment [5] was > 2000 nM.

In the case of `COc1cc(N2CCC(N3CCN(C4CN(c5cccc6c5C(=O)N(C5CCC(=O)NC5=O)C6=O)C4)CC3)CC2)ccc1Nc1ncc(Cl)c(Nc2ccccc2P(C)(C)=O)n1` (stereo unspecified), the values for the half-inhibitory concentration (IC50) with BaF3 [1] and in the experiment with BaF3 [3] were 1040 nM and 113 nM, respectively. The 50% degradation concentration (DC50) in experiment [2] was 108 nM. In addition, the maximal effect (Emax) with BaF3 [4] came to 77%.

On to `C[C@H]1Oc2cc(cnc2N)-c2c(nn(C)c2C#N)CN(C)C(=O)c2ccc(F)cc21` [LORLATINIB], for which the IC50 in experiment [5] was > 2000 nM; in [6], 1.5 nM.

In the case of `Cc1cc(Nc2ncc(Cl)c(Nc3ccccc3S(=O)(=O)C(C)C)n2)c(OC(C)C)cc1C1CCN(C2CCN(C3CN(c4ccc5c(c4)C(=O)N(C4CCC(=O)NC4=O)C5=O)C3)CC2)CC1` (stereo unspecified), in experiment [2], the 50% degradation concentration (DC50) stood at 45 nM.

In the case of `COc1cc(N2CCC(N3CCN(CC4CN(c5cccc6c5C(=O)N(C5CCC(=O)NC5=O)C6=O)C4)CC3)CC2)ccc1Nc1ncc(Cl)c(Nc2ccccc2P(C)(C)=O)n1` (stereo unspecified), the IC50 was 244 nM in the experiment with BaF3 [1] and 41 nM in the experiment with BaF3 [3]. Also, in [2], the DC50 came out at 56 nM. Also, the Emax in the experiment on BaF3 [4] amounted to 79%.

For `COc1cc(N2CCC(N3CCN(CC4CCN(c5ccc6c(c5)CN(C5CCC(=O)NC5=O)C6=O)CC4)CC3)CC2)ccc1Nc1ncc(Cl)c(Nc2ccccc2P(C)(C)=O)n1` (stereo unspecified), the 50% degradation concentration (DC50) in experiment [2] was 3.8 nM; in experiment [8], > 1000 nM; in [10], > 1000 nM; in experiment [11], > 1000 nM; in [18] it was > 1000 nM; in [21] it was 3.8 nM. The Activity result in the experiment with BaF3 [7], with BaF3 [9], with BaF3 [12], with BaF3 [13], in the experiment with BaF3 [14] and in the experiment on BaF3 [15] was “Dose-Dependent Effect” throughout. Further, the Activity result with BaF3 [17], in the experiment on BaF3 [19], in the experiment with BaF3 [20] and with BaF3 [22] was “Dose-Dependent Effect” in each case. Further, on CD74-ROS1, it took 1.6 nM to reach half-maximal inhibition (IC50). The outcome in the experiment on NCI-H2228 [16], in the experiment on NCI-H2228 [23] and in the experiment on NCI-H2228 [24] was Active.

For the compound `C[C@H]1CNC(=O)c2cnn3ccc(nc23)N[C@H](C)c2cc(F)ccc2O1` [REPOTRECTINIB], the IC50 in experiment [5] and in [25] was > 2000 nM each time.

`COc1cc(N2CCN(CC3CCN(c4ccc5c(c4)CN(C4CCC(=O)NC4=O)C5=O)CC3)CC2)ccc1Nc1ncc(Cl)c(Nc2ccccc2P(C)(C)=O)n1` (stereo unspecified): in [2], the DC50 is 11 nM. Besides, the IC50 in the experiment on BaF3 [3] is 9.5 nM. Also, the Emax in the experiment with BaF3 [4] turned out to be 93%.
